# Hits are enriched below; roughly 9.3% of the tested compounds scored in any of these assays.
# hDAT+cocaine: modulates human dopamine transporter uptake under cocaine. 1.3% of 110,000 active. LLC-PK1 hDAT cells, [14C]-dopamine uptake with cocaine IC80; actives deviate in either direction. Q01959. B-score at 10 µM. AID 449768;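 active means Z score or B-score, a plate-position-corrected score, falls beyond the plate's 99.7% confidence bounds, in either direction; inactive means both scores lie inside the 99.7% bounds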;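 further: scored against the spread of the other compound wells on the same plate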
# PostGolgi ctrl: growth of the yeast control strain, post-Golgi counter-screen | AID 738 | 5% of 98,000 active | efflux-deficient yeast background strain, growth absorbance A615, 16 h | inhibition, % at 10 µM
# Ecoli WT expand: blocks growth of wild type E. coli BW25113. OD600 absorbance. growth inhibition, % at 100 µM. 0.15% of 98,000 active. AID 710;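 active means growth inhibition above about 50% at one test dose, limit read from the data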;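 further: growth measured after 20 h incubation at 37 °C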
# PostGolgi yeast: growth inhibition of a yeast mutant, post-Golgi transport screen; post-Golgi transport phenotypic cell assay; inhibition, % at 10 µM; 0.9% of 98,000 active; AID 739;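 further: yeast cells grown in 1536-well plates; yeast grown about 18 h at 30C before absorbance read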
# tolC growth inh: blocks growth of E. coli BW25113 tolC mutant; 2.2% of 65,000 active; AID 573; growth inhibition, % at 10 µM (by protocol); OD615;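 active means growth inhibition at or above a cutoff equal to the mean over every tested compound plus 3 SD, cut at about 60% in these data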;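 further: growth measured after 20 h incubation at 37 °C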
#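 Test system: tolC-deleted E. coli BW25113 | Medium: LB with kanamycin 50 µg/mL | Compound dosing: Single concentration, 10 µM final per compound | Schedule: 37 °C, 20 h exposure | Measured by: OD at 615 nm | Evaluation: Percent growth inhibition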
# D1 mod: allosteric modulators of human D1 dopamine receptor. HEK293 D1, CRE-luciferase, dopamine EC30 potentiation; actives deviate in either direction. AID 641. 5.9% of 58,000 active. P21728. B-score at 10 µM;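 active means luminescence count or its row- and column-corrected plate score outside the 99.7% band of the plate's sample wells, on either side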
# Target sequence (P21728 whole entry, looked up): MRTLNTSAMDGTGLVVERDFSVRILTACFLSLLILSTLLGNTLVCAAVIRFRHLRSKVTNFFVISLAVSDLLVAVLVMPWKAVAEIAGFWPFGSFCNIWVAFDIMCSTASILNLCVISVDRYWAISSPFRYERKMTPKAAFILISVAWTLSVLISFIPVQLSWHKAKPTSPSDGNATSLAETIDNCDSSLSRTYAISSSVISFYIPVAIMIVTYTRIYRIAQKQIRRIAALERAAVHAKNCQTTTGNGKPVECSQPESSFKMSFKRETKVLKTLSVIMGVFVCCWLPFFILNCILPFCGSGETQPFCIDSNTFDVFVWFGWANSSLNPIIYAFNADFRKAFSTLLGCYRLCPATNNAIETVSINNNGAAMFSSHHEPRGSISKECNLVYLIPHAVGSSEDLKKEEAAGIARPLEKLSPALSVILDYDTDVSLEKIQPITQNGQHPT
# D1 mod confirm: confirmation of human D1 dopamine receptor allosteric modulators; luminescence at 10 µM; shares compounds with D1 mod; HEK293 D1 CRE-luciferase, dopamine EC30 potentiation; stronger effect = higher value; 88% of 2,200 active;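 active means luminescence in either of two replicates above the same-plate mean plus 3 SD of the low-dose dopamine control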
# D1 no dopamine: activates D1 CRE-luciferase signal without dopamine present; shares compounds with D1 mod; 0.8% of 1,900 active; luminescence at 10 µM; HEK293 D1 CRE-luciferase, luminescence, no dopamine; stronger effect = higher value; AID 646; in the data active means luminescence above about 3900
# Isoprot counter: isoproterenol response counter-screen activity for D1 modulators. shares compounds with D1 mod. HEK293 D1 CRE-luciferase, isoproterenol EC30 counter-screen. calls only at 10 µM. 63% of 2,200 active. AID 647;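 active means luminescence in either replicate above plate mean of wells with a partly effective reference agonist dose plus 3 SD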;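 further: isoproterenol raises cAMP through native beta-adrenoceptor Gs so signal bypasses D1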
# * marks the source's active call; other numbers are inactive results; i = inactive; nt = not tested or not shown; + = active, no number. Unless noted, no stated cut-off is given here; in the data, active means inhibition above about 30%; inactive means the rest.
SMILES,hDAT+cocaine,PostGolgi ctrl,Ecoli WT expand,PostGolgi yeast,tolC growth inh,D1 mod,D1 mod confirm,D1 no dopamine,Isoprot counter
CCn1c(SCC(=O)N2CCc3ccccc32)nnc1-c1ccco1,1.1,7,-6,5,nt,nt,nt,nt,nt
COCCn1c(-c2cc(OC)c(OC)c(OC)c2)nc2oc3ccccc3c(=O)c2c1=O,-0.0075,nt,nt,nt,-2,0.73,nt,nt,nt
CCOc1c(S(=O)(=O)N2CCCC2)ccc(Cl)c1Cl,0.41,8,-1,13,52,12*,11948*,1540,+
NS(=O)(=O)c1ccc(CCNC2CC(=O)N(CCc3ccccc3)C2=O)cc1 (stereo not drawn),0.19,4,0,14,-8,2.3*,4996,1548,i
COC(=O)c1sccc1NC(=O)c1ccc(OC)c(OC)c1,-0.8,19,-7,2,nt,nt,nt,nt,nt
Cc1c(NC(=O)CC(=O)Nc2c(C)n(C)n(-c3ccccc3)c2=O)c(=O)n(-c2ccccc2)n1C,-1.4,9,6,14,-11,nt,nt,nt,nt
COc1cc(-c2nnc3n2N=C(c2ccccc2)CS3)cc(OC)c1OC,0.38,3,-9,2,18,1.9*,7188*,1768,+
O=[N+]([O-])c1ccc(N2CCN(S(=O)(=O)c3ccccc3)CC2)cc1NCc1cccnc1,-0.48,18,-14,-7,nt,nt,nt,nt,nt
COCCn1c(SCc2nc(N)nc(Nc3ccccc3C)n2)nc2ccccc2c1=O,0.79,8,-13,4,nt,nt,nt,nt,nt
CSc1nc(N2CCOCC2)c2c3c(sc2n1)CCCC3,-0.14,36*,-2,11,96*,11*,11612*,1664,+
Cc1cc(C)c2c(CC(=O)N(CCC#N)Cc3cccnc3)coc2c1,nt,-7,9,3,0,0.056,nt,nt,nt
O=C(N1CCOCC1)C(F)(F)C(F)(F)C(F)(F)C(F)(F)C(=O)N1CCOCC1,-0.018,2,-1,-5,-17,-0.3,nt,nt,nt
COc1cccc2cc(C(=O)Nc3cccnc3N3CCOCC3)c(=O)oc12,0.075,7,-5,-2,9,-0.0013,nt,nt,nt
O=C(Nc1ccc(Cl)cc1C(=O)NCc1cccnc1)c1ccco1,0.41,15,5,16,6,10*,16768*,1484,+
CCNc1nc(NC(C)C)nc(N(C#N)Cc2ccccc2)n1,0.59,22,1,-4,67*,8.9*,22672*,1600,+
C/C(N)=C(/C#N)C(=O)CSc1nnc(SCc2ccc(Cl)cc2)s1,-0.06,2,30,-4,5,6.7*,6760*,1560,i
C=CCn1c(N2CCCCCC2)nc2c1c(=O)[nH]c(=O)n2C,-0.7,7,5,-10,-4,6.4*,12744*,1604,+
O=C(O)C1=C[C@H](c2coc3ccccc3c2=O)C[C@H](OCc2ccc(CO)cc2)O1,-0.77,nt,nt,nt,nt,nt,nt,nt,nt
CCNc1nc(NC(C)(C)C)nc(N(C#N)CC)n1,0.69,17,12,-1,-1,30*,23548*,1472,+
Cc1cccc(-c2c3c(=O)n(C)c(=O)n(C)c3cn2C(C)C)c1,nt,15,-4,-1,3,14*,15796*,1340,+
COc1ccc(-c2c3c(=O)n(C)c(=O)n(C)c3cn2-c2cc(OC)ccc2OC)cc1,2.1,0,1,3,nt,6*,8244*,1200,+
CCCN1CCN(CCCNC(=O)Cn2nc(-c3ccccc3)ccc2=O)CC1,-0.82,-1,-7,-2,-1,1.6,nt,nt,nt
COc1cc2c(cc1OC)C(C(=O)N1CCN(c3ccccc3)CC1)C(c1cccs1)N(C)C2=O (stereo not drawn),0.23,2,1,0,nt,nt,nt,nt,nt
O=C(NCc1ccc2c(c1)OCO2)c1ccc2c(c1)S(=O)(=O)c1ccccc1C2=O,0.42,nt,nt,nt,nt,nt,nt,nt,nt
COc1ccc(NC(=O)CN(c2ccc(C(C)C)cc2)S(=O)(=O)c2c(C)noc2C)cc1OC,-0.075,11,-9,-1,-11,3*,4788,1104,i

# Source: PubChem BioAssay (several laboratories)
